Experimental data from PMC7286531 (Organic & biomolecular chemistry, 2020).

Legend:
[1] = tested on: STAT3 phosphorylated on tyrosine 705 (pSTAT3); test: G-CSF-induced intracellular STAT3 phosphorylation assay in AML cell lines; format: cell-based, human; details: Kasumi-1 / Kasumi cells
Outline: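 Kasumi-1 human AML cells (also other AML lines) were exposed to a concentration series of test compound and stimulated with G-CSF to induce STAT3 phosphorylation. Cells were then lysed, and STAT3 phosphorylated on Tyr705 was quantified with a fluorescent anti-pSTAT3 antibody. IC50 was taken from the concentration series; mean ±SD, n = 3.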

[2] = Stability in aqueous buffer under air; format: physicochemical; details: C188–9: within 4 hours

stability in aqueous buffer in air, result in words [2]: Significant decomposition
Structure (SMILES): COc1ccc(S(=O)(=O)Nc2cc(-c3c(O)ccc4ccccc34)c(O)c3ccccc23)cc1 [C188–9]
inhibition of G-CSF-induced STAT3 phosphorylation, result in words [1]: exceptionally resistant
